These results are taken from ChEMBL document CHEMBL1133688, “Hunting the emesis and efficacy targets of PDE4 inhibitors: identification of the photoaffinity probe 8-(3-azidophenyl)-6- [(4-iodo-1H-1-imidazolyl)methyl]quinoline (APIIMQ)” (J Med Chem, 2000).

The term IC50 denotes the concentration needed to halve the response being measured. For orientation: ED50 means the midpoint of the dose-response relation. A high value points to weaker potency. The term Ki denotes the equilibrium dissociation constant of an inhibitor or competing ligand from its target.

Assay [1] has as its target 3',5'-cyclic-AMP phosphodiesterase 4A (Homo sapiens, UniProt P27815). The experiment in a line: Inhibition of recombinant human PDE4A expressed in Sf9 cells. Summed up:
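Inhibition of the purified enzyme's catalytic activity (cAMP hydrolysis) was measured, and IC50 was derived.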

For assay [2], the species on record is Cavia porcellus. Kind of assay: Bronchoconstriction effect in ovalbumin-induced guinea pig model. The format is functional.
Assay [3] is filed under the species Homo sapiens. Kind of assay: Inhibition of LPS-induced TNF-alpha secretion in human whole blood. In kind it is functional.

3',5'-cyclic-AMP phosphodiesterase 4A, sequence (P27815 whole entry): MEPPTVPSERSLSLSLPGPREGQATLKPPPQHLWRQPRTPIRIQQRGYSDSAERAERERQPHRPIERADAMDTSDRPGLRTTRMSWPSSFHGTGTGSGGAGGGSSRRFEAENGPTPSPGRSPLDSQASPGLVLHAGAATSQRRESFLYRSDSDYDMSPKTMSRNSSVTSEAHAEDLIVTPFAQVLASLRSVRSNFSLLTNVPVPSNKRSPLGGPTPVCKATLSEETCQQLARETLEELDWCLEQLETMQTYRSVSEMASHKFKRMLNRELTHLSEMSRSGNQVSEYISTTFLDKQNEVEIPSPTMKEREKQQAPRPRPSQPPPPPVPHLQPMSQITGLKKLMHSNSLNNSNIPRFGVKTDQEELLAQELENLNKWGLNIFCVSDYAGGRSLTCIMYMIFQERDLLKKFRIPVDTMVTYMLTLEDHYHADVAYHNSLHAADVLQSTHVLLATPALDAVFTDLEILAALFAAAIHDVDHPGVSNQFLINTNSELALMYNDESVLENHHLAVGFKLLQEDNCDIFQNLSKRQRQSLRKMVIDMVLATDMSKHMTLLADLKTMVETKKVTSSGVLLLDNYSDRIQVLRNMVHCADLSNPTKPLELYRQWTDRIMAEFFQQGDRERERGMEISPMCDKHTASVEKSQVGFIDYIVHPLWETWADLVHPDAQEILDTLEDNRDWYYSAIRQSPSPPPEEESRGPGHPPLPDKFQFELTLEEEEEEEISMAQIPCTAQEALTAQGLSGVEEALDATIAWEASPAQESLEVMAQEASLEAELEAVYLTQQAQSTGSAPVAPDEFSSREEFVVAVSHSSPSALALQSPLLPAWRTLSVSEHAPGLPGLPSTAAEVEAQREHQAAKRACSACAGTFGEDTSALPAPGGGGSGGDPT

As to `O=C(c1ccccc1)c1cc(-c2cccc(I)c2)c2ncccc2c1`, the IC50 in assay [1] turned out to be 15 nM. For `[N-]=[N+]=Nc1cc(-c2cccc(I)c2)c2ncccc2c1`, in assay [1], the IC50 came to 28 nM. Regarding `COc1ccc(C2CC(=O)N(Cc3cc(I)cc(C4(C(F)(F)F)N=N4)c3)C2)cc1OC1CCCC1` (centres undefined), the IC50 in assay [1] came out at 35 nM.

Turning to `[N-]=[N+]=Nc1ccc(I)c(-c2cc(Cc3ccncc3)cc3cccnc23)c1`, the IC50 in assay [1] came to 3.3 nM. As for `O=[N+]([O-])c1cccc(-c2cc(Cc3ccncc3)cc3cccnc23)c1`, in assay [1], the IC50 stood at 0.07 nM.

In the case of `[N-]=[N+]=Nc1cccc(-c2cc(I)cc3cccnc23)c1`, the IC50 in assay [1] was determined as 2.7 nM. On to `O=c1c2c(ncn2Cc2ccccc2)c2cccnc2n1-c1ccccc1`, for which the IC50 in assay [1] came to 0.6 nM. Same read-out and setting: the value for `[N-]=[N+]=Nc1cccc(-c2cc(Cc3ccncc3)cc3cccnc23)c1` was 0.2 nM; that for `O=c1c2c(ncn2Cc2cc(I)cc(C3(C(F)(F)F)N=N3)c2)c2cccnc2n1-c1ccccc1` was 250 nM. `[N-]=[N+]=Nc1cccc(-c2cc(Cn3cnc(I)c3)cc3cccnc23)c1` came in with an ED50 in assay [2] of 0.3 mg/kg. Further, the values for the IC50 in assay [3] and in assay [1] were 2000 nM and 0.4 nM, respectively. Consider `c1ccc(-c2cc(Cn3ccnc3)cc3cccnc23)cc1`, for which, in assay [1], the IC50 is 9 nM. Take `COc1ccc([C@H](Cc2ccncc2)c2ccccc2)cc1OC1CCCC1` [CDP840]: the Ki in assay [1] was 4 nM.
